# Measurements as given in the RNAGym collection of RNA variant scans (doi:10.1126/science.aae0568).
# Variants at the floor of the assay were thinned out.
# B1: tRNA (parent)
# chain: GUUCCGUUGGCGUAAUGGUAACGCGUCUCCCUCCUAAGGAGAAGACUGCGGGUUCGAGUCCCGUACGGAACG
# Variants of: B1
# Experiment: yeast fitness relative to wild type (ratio to wild type); higher = fitter; tRNA-Arg(CCU), competitive growth, 37 C, YPD
# Method in brief: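 Genotype frequency changes were the basis for Darwinian fitness relative to wild type. The frequencies came from 100-nucleotide paired-end sequencing of gene amplicons from the start population and each end population of pooled yeast strains with tRNA-Arg(CCU) gene variants at the native locus. Competition ran in YPD at 37°C for 24 hours in six replicates, genotypes needed ≥ 100 starting reads, and estimates < 0.5 were set to 0.5.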
row,Variant,yeast fitness
1,G9A C27G A40G G52A,≤ 0.5
2,G10A C29G C33U G50A,0.535
3,G9A G12U A14U U53A U54C,≤ 0.5
4,G9A C29U U32A A43U,0.604
5,G9A G10A C24A G44A,≤ 0.5
6,G10A A14G U26C A36U G52A,≤ 0.5
7,G9A C29A A37G,0.513
8,G10A C30G A65G,≤ 0.5
9,G9C C24A A45G C46G,0.597
10,G9A G39A A45G G50A G63U A69U,≤ 0.5
11,G9C G12C C24U C34U C49G,0.658
12,G10A A45G,0.839
13,G10A C34U G39C,≤ 0.5
14,G10A A20U C31G C62U,≤ 0.5
15,G9C C24G C27U U47G U53A,≤ 0.5
16,G9A G52A,0.687
17,G9C C24A C34A C46G,≤ 0.5
18,G10A G18A,≤ 0.5
19,G9A C22A C60A,0.705
20,G10A A21U C33A G68C,0.607
21,G9A C27U G41C,0.618
22,G9C A15G U16C C29A U47C,0.69
23,G9A G12C G17A C22G C30U C34G C49U U59G,≤ 0.5
24,G10A A21C A40G U59C,≤ 0.5

row,Variant,yeast fitness
1,G10A G23C C33G C55G,≤ 0.5
2,G9A C27G U35A,≤ 0.5
3,G10A G48A,0.636
4,G10A A21U C31G,≤ 0.5
5,G10A G17C C30G C33G C61A,0.556
6,G9A G12C C31A C33G A43C A69U A70C,≤ 0.5
7,G10A G18A C46A A65U,≤ 0.5
8,G10A C60G C61G,0.528
9,G10A G17C C31U C55U C60A,≤ 0.5
10,G9C G12C C31A A40U,≤ 0.5
11,G9A C29A G56C,≤ 0.5
12,G10A C27U C33U A43U U54C G68C,≤ 0.5
13,G9A U54C,0.841
14,G9C A14C A15U G23A C34A G52C G63C,0.585
15,G10A G39A,0.784
16,G9A C34U G67A,≤ 0.5
17,G9C C11U G18C C31A A57G,≤ 0.5
18,G10A A21C C34U,≤ 0.5
19,G9A G25A A43G A65U,≤ 0.5
20,G10A G17C,0.549
21,G10A G17A,0.556
22,G10A C11G A20G C55G,≤ 0.5
23,G10A A45G C55A,≤ 0.5
24,G9C A40U G41A,≤ 0.5

row,Variant,yeast fitness
1,G9C A40G A42G A57U C62G C66U,0.565
2,G9C C27U C34G C60A,≤ 0.5
3,G10A A36C,≤ 0.5
4,G10A A36G,0.664
5,G9C C11A U47G A69C,0.601
6,G9C C22G C33G G63C,≤ 0.5
7,G10A C11A C29A A69U,0.538
8,G10A C27G U28G C34U C46G G67A,≤ 0.5
9,G9C A20C,0.626
10,G9C C30G A37U U47A,≤ 0.5
11,G9C A21G A57C,≤ 0.5
12,G9A G12C A65G G67C A69G,≤ 0.5
13,G9C G56C,0.514
14,G9C G10C A36U G44A C46G,0.563
15,G10A G48A A69C,0.628
16,G9C G50C U53G G67C,0.68
17,G10A C33U G44C A45G G58A,≤ 0.5
18,G9C G48C,0.695
19,G9C G12A A57C,0.541
20,G9A C11U C49A G67U,≤ 0.5
21,G9C G44C,0.65
22,G10A A15C A70U,≤ 0.5
23,G9C C46G,0.735
24,G9U G18A C46A C49G,0.552

row,Variant,yeast fitness
1,G10A A21C C24A G63A A65C,≤ 0.5
2,G9A C46A,0.91
3,G9C C30G A57U C60G,0.533
4,G9C C29A,0.601
5,G10A C29U A57C,≤ 0.5
6,G9U C31U A36C U53C,≤ 0.5
7,G10A A42C A43C C66A,≤ 0.5
8,G9A C30U C33A A36U A43U U54C G56A,0.626
9,G10A A15C G25A C66U,0.543
10,G10A A15G C27U A42C G50C,≤ 0.5
11,G9C G39C A45C,≤ 0.5
12,G9A C46A C55U,0.543
13,G9C G44A C60G,≤ 0.5
14,G9A C27G C34U,≤ 0.5
15,G9A C24G C34G C55A A65G,≤ 0.5
16,G9C A15G C24A C49U,≤ 0.5
17,G10A C11G A69C A70G,≤ 0.5
18,G9C G12A U35G,≤ 0.5
19,G9A C11U C27U A36G,≤ 0.5
20,G9C C24U U26G A42U G52U,≤ 0.5
21,G9A C31A G41C C55U,≤ 0.5
22,G9A C24G C34G A45C A65G,≤ 0.5
23,G9A C29U A65U,≤ 0.5
24,G9A C55G A69C,0.611

row,Variant,yeast fitness
1,G9A C55G G56C,≤ 0.5
2,G9C C27G G44A A57G,0.691
3,G9A G56A A70C,1.03
4,G10A A36U A37G,≤ 0.5
5,G9C A15U U16C A36U,≤ 0.5
6,G10A G12A U53A,≤ 0.5
7,G9C C55G C66A,≤ 0.5
8,G10A U16A A21C,1
9,G10A C60G,0.531
10,G10A C60U,0.544
11,G9A C24G G39C G56C,≤ 0.5
12,G10A C34U,≤ 0.5
13,G9C G10C C29G C46A C66U,≤ 0.5
14,G9C A20U C27G A42C C49U A65C,≤ 0.5
15,G9C A65C,0.67
16,G9A C31A U47C G67A,≤ 0.5
17,G9C A45C A65C,≤ 0.5
18,G10A A15U G51A A65U,0.603
19,G10A C62U,0.843
20,G9A C34U C46A C62U,0.546
21,G9A U53G,0.661
22,G10A G23A,0.534
23,G10A C11A C29A,0.627
24,G9A C31A U47A,≤ 0.5

row,Variant,yeast fitness
1,G9C C33U,0.536
2,G9C U47G C49A A69U,≤ 0.5
3,G9C A14U A21C C61A,0.81
4,G9C C27U A36G A42U,0.76
5,G9C U53C,0.59
6,G10A C49A G67A,≤ 0.5
7,G10A G18C A20U C30A,≤ 0.5
8,G9C A14G G44A U53C A70U,≤ 0.5
9,G10A G63C A65G,≤ 0.5
10,G9C U16C A69C,0.562
11,G10A G38A A57G,≤ 0.5
12,G10A A15U A36G U47G A65U,≤ 0.5
13,G10A C33U,0.592
14,G9C A14C A69U,≤ 0.5
15,G9A G50A G67A,0.652
16,G9A G56A,1
17,G10A A36C C62G,≤ 0.5
18,G10A C24G G56A,≤ 0.5
19,G9A U28C A36G,0.683
20,G9A U19C C22A,0.606
21,G9A G51A C60U G67A,0.588
22,G9C G38A,0.624
23,G10A C34G U64A,≤ 0.5
24,G9C A20G U35C A36G,≤ 0.5

row,Variant,yeast fitness
1,G9C U13C C27A U54A C60U,≤ 0.5
2,G10A A57G G68C,≤ 0.5
3,G10A G56A C60U,≤ 0.5
4,G9A G10A C55A A65U G67C,0.506
5,G10A A14U C30U C34A,≤ 0.5
6,G10A A20C C61A C62U G63U C66A,0.646
7,G9A C11U C61A,0.56
8,G9C U28C A42U,0.647
9,G9A G44A C46U A69C,0.787
10,G9C C22G G50A,≤ 0.5
11,G10A C11A G67C,≤ 0.5
12,G9A U19G U59C C62G A65U,≤ 0.5
13,G9C C46U G63A,0.69
14,G9A C27G C34A C46G C55A,0.508
15,G9C C27G C46G A65G,≤ 0.5
16,G9C A14G U16G G23A C33A G44A,≤ 0.5
17,G9C U19C G48A U64C,0.609
18,G10A C27U G67C,0.627
19,G10A G17A U19A C29U C49G,≤ 0.5
20,G9C G10A G12C G25C G52C,≤ 0.5
21,G9U C24G C55U,0.668
22,G10A A36C A70G,≤ 0.5
23,G10A C11A C29A A45C A69U,≤ 0.5
